Source: ChEMBL document CHEMBL5338743, “Identification of a Selective SCoR2 Inhibitor That Protects Against Acute Kidney Injury” (J Med Chem, 2023)
One block for each molecule: values may come before it. Calls of active or inactive are those of the source. The rule behind the calls is not given here.

What was measured:
[1] = target: T1, Aldo-keto reductase family 1 member A1 (Homo sapiens, UniProt P14550); experiment: Inhibition of C-terminal 6His-tagged human recombinant SCoR2 AKR1A1 expressed in Escherichia coli BL21-CodonPlus competent cells using SNO-CoA as substrate incubated for 2 mins in presence of NADPH
T1 sequence (P14550 whole entry): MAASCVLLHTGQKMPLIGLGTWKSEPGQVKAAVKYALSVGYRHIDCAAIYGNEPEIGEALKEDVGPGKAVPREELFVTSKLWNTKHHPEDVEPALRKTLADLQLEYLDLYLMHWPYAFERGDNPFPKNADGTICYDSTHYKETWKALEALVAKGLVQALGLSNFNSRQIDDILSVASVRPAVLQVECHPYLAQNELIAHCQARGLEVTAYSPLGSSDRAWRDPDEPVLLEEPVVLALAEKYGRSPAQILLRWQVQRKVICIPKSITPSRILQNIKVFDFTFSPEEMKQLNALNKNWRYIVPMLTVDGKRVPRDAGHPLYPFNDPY
Procedure, shortened: (§1)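 Purified enzyme at 200 nM (SCoR2 with 100 μM SNO-CoA; AKR1B1 with 100 μM methylglyoxylate) in 50 mM phosphate pH 7.0 with serial inhibitor dilutions; started with 100 μM NADPH, 2 min. Rate from 340 nm decrease, normalized to 20 nM protein activity; IC50 fitted, n=3. Selectivity taken as AKR1B1/SCoR2 IC50 ratio.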

Homo sapiens = species: Homo sapiens; experiment: Selectivity index, ratio of IC50 for inhibition of human recombinant AKR1B1 expressed in Escherichia coli BL21-CodonPlus competent cells to IC50 for inhibition of human recombinant SCoR2 expressed in Escherichia coli BL21-CodonPlus competent cells; procedure, shortened: as §1
[2] = target: T2, Aldo-keto reductase family 1 member B1 (Homo sapiens, UniProt P15121); experiment: Inhibition of C-terminal 6His-tagged human recombinant AKR1B1 expressed in Escherichia coli BL21-CodonPlus competent cells using methyl glyoxylate as substrate incubated for 2 mins in presence of NADPH; procedure, shortened: as §1
[3] = target: T1, Aldo-keto reductase family 1 member A1; experiment: Inhibition of C-terminal 6His-tagged human recombinant SCoR2 AKR1A1 expressed in Escherichia coli BL21-CodonPlus competent cells using DL-glyceraldehyde as substrate
Procedure, shortened: (§2)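 Recombinant human His-tagged enzyme (20 nM) with 3 mM DL-glyceraldehyde in 50 mM phosphate pH 7.0, varying inhibitor from DMSO stocks; started with 100 μM NADPH, 2 min. NADPH consumption followed spectrophotometrically, slope used to fit IC50.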

Mus musculus [4] = experiment: Protection against ischemia/reperfusion induced acute kidney injury in mouse assessed as reduction in blood urea nitrogen level at 20 mg/kg, ip pretreated for 18 hrs followed by kidney injury surgery and measured after 24 hrs; type: functional, organism-based; conditions: time 42.0 hrs
Procedure, shortened: (§3)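 Male mice (9–11 weeks, 25–28 g) given i.p. dose 18 h before ischemia–reperfusion AKI surgery under isoflurane; serum taken 24 h after reperfusion. Creatinine and BUN measured by a clinical laboratory; DMSO-treated controls.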

Mus musculus [5] = experiment: Protection against ischemia/reperfusion induced acute kidney injury in mouse assessed as reduction in serum creatinine level at 20 mg/kg, ip pretreated for 18 hrs followed by kidney injury surgery and measured after 24 hrs; type: functional, organism-based; conditions: time 42.0 hrs; procedure, shortened: as §3
Mus musculus [6] = experiment: In vivo inhibition of SCoR2 in ischemia/reperfusion induced acute kidney injury mouse model assessed as reduction in SNO-CoA metabolic activity in kidneys at 125 mg/kg, ip administered for 3 to 12 weeks; type: functional, organism-based; conditions: time 3-12 weeks
[7] = In vivo inhibition of SCoR2 in mouse assessed as reduction in SNO-CoA metabolic activity in kidneys at 20 mg/kg body weight, ip administered as single dose into lower right quadrant of abdomen measured after 18 hrs relative to control; type: functional
Procedure, shortened: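 Single i.p. injection into the mouse abdomen, DMSO vehicle; organs collected 18 h later. Tissues homogenized in 50 mM phosphate pH 7.0, 150 mM NaCl, EDTA/DTPA, then clarified; lysate started reactions with 200 μM SNO-CoA and 100 μM NADPH, 2 min, NADPH loss monitored, in triplicate. Compared with vehicle and SCoR2−/− kidneys.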

Mus musculus [8] = experiment: In vivo inhibition of SCoR2 in ischemia/reperfusion induced acute kidney injury mouse model assessed as reduction in SNO-CoA metabolic activity in kidneys at 20 mg/kg, ip pretreated for 18 hrs followed by kidney injury surgery and measured after 24 hrs; type: functional, organism-based; conditions: time 42.0 hrs
Procedure, shortened: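 Male mice (9–11 weeks, 25–28 g) dosed i.p. 18 h before renal ischemia–reperfusion surgery under isoflurane; kidneys taken 24 h after reperfusion. Kidney lysate SNO-CoA reductase activity measured with 200 μM SNO-CoA, 100 μM NADPH, 2 min, triplicate assays; DMSO-treated controls.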

Mus musculus [9] = experiment: Protection against ischemia/reperfusion induced acute kidney injury in mouse assessed as reduction in serum creatinine level at 125 mg/kg, ip administered for 3 to 12 weeks; type: functional, organism-based; conditions: time 3-12 weeks
Mus musculus [10] = experiment: Protection against ischemia/reperfusion induced acute kidney injury in mouse assessed as reduction in blood urea nitrogen level at 125 mg/kg, ip administered for 3 to 12 weeks; type: functional, organism-based; conditions: time 3-12 weeks
[11] = target: T2, Aldo-keto reductase family 1 member B1; experiment: Inhibition of C-terminal 6His-tagged human recombinant AKR1B1 expressed in Escherichia coli BL21-CodonPlus competent cells using DL-glyceraldehyde as substrate; procedure, shortened: as §2
[12] = compound: O=C1NC(=O)C2(N1)c1ccccc1-c1ccc(C3CC3)cc12; experiment: Uncompetitive inhibition of C-terminal 6His-tagged human recombinant SCoR2 AKR1A1 expressed in Escherichia coli BL21-CodonPlus competent cells using varying concentrations of SNO-CoA as substrate assessed as Vmax at 400 nM by Michaelis-Menten analysis (reference value: 23 umol.min)
[13] = compound: O=C1NC(=O)C2(N1)c1ccccc1-c1ccc(C3CC3)cc12; experiment: Uncompetitive inhibition of C-terminal 6His-tagged human recombinant SCoR2 AKR1A1 expressed in Escherichia coli BL21-CodonPlus competent cells using varying concentrations of SNO-CoA as substrate assessed as Km at 100 nM by Michaelis-Menten analysis (reference value: 254 uM)
[14] = compound: O=C1NC(=O)C2(N1)c1ccccc1-c1ccc(C3CC3)cc12; experiment: Uncompetitive inhibition of C-terminal 6His-tagged human recombinant SCoR2 AKR1A1 expressed in Escherichia coli BL21-CodonPlus competent cells using varying concentrations of SNO-CoA as substrate assessed as Vmax at 100 nM by Michaelis-Menten analysis (reference value: 23 umol.min)
[15] = compound: O=C1NC(=O)C2(N1)c1ccccc1-c1ccc(C3CC3)cc12; experiment: Uncompetitive inhibition of C-terminal 6His-tagged human recombinant SCoR2 AKR1A1 expressed in Escherichia coli BL21-CodonPlus competent cells using varying concentrations of SNO-CoA as substrate assessed as Km at 400 nM by Michaelis-Menten analysis (reference value: 254 uM)

Molecule: O=C(O)Cc1c(O)c(F)cc2c1-c1ccc(F)cc1C21NC(=O)NC1=O (stereo in doubt; 47-2) [listing 1 of 2 here]
- Ratio IC50 (Homo sapiens): 0.67

Molecule: O=C(O)Cc1c(O)c(F)cc2c1-c1ccc(F)cc1C21NC(=O)NC1=O (stereo in doubt; 47-2) [listing 2 of 2 here]
- IC50 [1]: 48 nM
- IC50 [2]: 32 nM

Molecule: O=C(O)COc1cc2c(cc1F)C1(NC(=O)NC1=O)c1cc(F)ccc1-2 (stereo in doubt; 48-2) [listing 1 of 2 here]
- Ratio IC50 (Homo sapiens): 0.27

Molecule: O=C1NC(=O)C2(N1)c1cc(F)ccc1-c1ccc(C3CCC3)cc12 (stereo in doubt; 17-1)
- Ratio IC50 (Homo sapiens): 1.7

Molecule: O=C1NC(=O)C2(N1)c1cc(F)ccc1-c1c(OCC(=O)N3CCC3)cc(F)cc12 (stereo not given)
- IC50 [1]: 59 nM
- Ratio IC50 (Homo sapiens): 0.31
- IC50 [2]: 18 nM

Molecule: O=C(O)COc1cc2c(cc1F)C1(NC(=O)NC1=O)c1cc(F)ccc1-2 (stereo in doubt; 48-1) [listing 2 of 2 here]
- Ratio IC50 (Homo sapiens): 0.43

Molecule: O=C1NC(=O)C2(N1)c1ccccc1-c1c(F)cccc12 (stereo not given)
- IC50 [1]: 82 nM
- Ratio IC50 (Homo sapiens): 0.63
- IC50 [2]: 52 nM

Molecule: CC(/C=C1\SC(=S)N(CC(=O)O)C1=O)=C\c1ccccc1
- IC50 [3]: 325 nM

Molecule: O=C(O)Cc1cc(F)cc2c1-c1ccc(F)cc1C21NC(=O)NC1=O (stereo in doubt; 49-2)
- Ratio IC50 (Homo sapiens): 0.26

Molecule: O=C1NC(=O)C2(N1)c1cc(F)ccc1-c1ccc(C3CCC3)cc12 (stereo in doubt; 17-2)
- Ratio IC50 (Homo sapiens): 0.66

Molecule: O=C(O)Cc1c(O)c(F)cc2c1-c1ccc(F)cc1C21NC(=O)NC1=O (stereo in doubt; 47-1) [listing 2 of 2 here]
- Ratio IC50 (Homo sapiens): 1.7

Molecule: O=C(O)Cc1cc(F)cc2c1-c1ccc(F)cc1C21NC(=O)NC1=O (stereo in doubt; 49-1)
- Ratio IC50 (Homo sapiens): 0.53

B1: Aldo-keto reductase family 1 member A1 (Homo sapiens), P14550 (protein)
chain: T1 sequence (P14550 whole entry)
- Vmax [12]: 4.5 µmol·min
- Km [13]: 199 µM
- Vmax [14]: 13 µmol·min
- Km [15]: 98 µM

Second part, led by results:

- IC50 [1]: 127 nM
- IC50 [2]: 56 nM
Molecule: O=C1NC(=O)C2(N1)c1cc(Cl)ccc1-c1ccc(Cl)cc12
- Ratio IC50 (Homo sapiens): 0.44

- IC50 [1]: 74 nM
- IC50 [2]: 13 nM
Molecule: O=C1NC(=O)C2(N1)c1ccc(OCCO)cc1-c1ccc(F)cc12 (stereo not given)
- Ratio IC50 (Homo sapiens): 0.18

- IC50 [1]: 29 nM
- IC50 [2]: 14 nM
Molecule: O=C1NC(=O)C2(N1)c1cc(F)ccc1-c1cc(OC3COC3)c(F)cc12 (stereo not given)
- Ratio IC50 (Homo sapiens): 0.48

- IC50 [1]: 42 nM
- IC50 [2]: 53 nM
Molecule: O=C(O)COc1ccc2c(c1)-c1ccc(F)cc1C21NC(=O)NC1=O (stereo not given)
- Ratio IC50 (Homo sapiens): 1.3

- IC50 [1]: 122 nM
- IC50 [2]: 212 nM
Molecule: O=C1NC(=O)C2(N1)c1cc(F)ccc1-c1ccc(C3CC3)cc12 (stereo not given)
- Ratio IC50 (Homo sapiens): 1.7

- IC50 [1]: 82 nM
- IC50 [2]: 22 nM
Molecule: O=C(O)COc1cc2c(cc1F)C1(NC(=O)NC1=O)c1cc(F)ccc1-2 (stereo in doubt; 48-2) [listing 2 of 2 here]

- IC50 [1]: 80 nM
- IC50 [2]: 19 nM
Molecule: O=C1NC(=O)C2(N1)c1ccc(OCC(=O)N3CCC3)cc1-c1ccc(F)cc12 (stereo not given)
- Ratio IC50 (Homo sapiens): 0.24

- IC50 [1]: 63 nM
- IC50 [2]: 27 nM
Molecule: O=C(O)COc1cc2c(cc1F)C1(NC(=O)NC1=O)c1cc(F)ccc1-2 (stereo in doubt; 48-1) [listing 1 of 2 here]

- IC50 [1]: 67 nM
- IC50 [2]: 16 nM
Molecule: O=C1NC(=O)C2(N1)c1cc(F)ccc1-c1c(F)cccc12 (stereo not given)
- Ratio IC50 (Homo sapiens): 0.24

- IC50 [1]: 25 nM
- IC50 [2]: 42 nM
Molecule: O=C(O)Cc1c(O)c(F)cc2c1-c1ccc(F)cc1C21NC(=O)NC1=O (stereo in doubt; 47-1) [listing 1 of 2 here]

- IC50 [1]: 68 nM
- IC50 [2]: 16 nM
Molecule: COc1ccc2c(c1)-c1ccc(F)cc1C21NC(=O)NC1=O (stereo not given)
- Ratio IC50 (Homo sapiens): 0.24

- IC50 [1]: 51 nM
- IC50 [2]: 22 nM
Molecule: O=C1NC(=O)C2(N1)c1cc(F)ccc1-c1ccc(Br)cc12 (stereo not given)
- Ratio IC50 (Homo sapiens): 0.43

- IC50 [1]: 66 nM
- IC50 [2]: 11 nM
Molecule: O=C1NC(=O)C2(N1)c1cc(F)ccc1-c1c(-c3cn(C4CCCC4)nn3)cc(F)cc12 (stereo not given)
- Ratio IC50 (Homo sapiens): 0.17

- IC50 [1]: 53 nM
- IC50 [2]: 16 nM
Molecule: O=C1NC(=O)C2(N1)c1ccccc1-c1ccc(Cl)cc12 (stereo not given)
- Ratio IC50 (Homo sapiens): 0.3

- IC50 [1]: 57 nM
- IC50 [3]: 45 nM
- IC50 [2]: 46 nM
- IC50 [11]: 27 nM
Molecule: O=C1NC(=O)C2(N1)c1cc(F)ccc1-c1ccc(F)cc12
- Activity (Mus musculus [4]): inactive
- Activity (Mus musculus [5]): inactive
- inhibition (Mus musculus [6]): Active
- inhibition in vivo at 20 mg/kg [7]: 80%
- Ratio IC50 (Homo sapiens): 0.81
- inhibition (Mus musculus [8]): Active
- Activity (Mus musculus [9]): inactive
- Activity (Mus musculus [10]): inactive

- IC50 [1]: 72 nM
- IC50 [2]: 15 nM
Molecule: O=C1NC(=O)C2(N1)c1cc(F)ccc1-c1cc(C3CC3)c(F)cc12 (stereo not given)
- Ratio IC50 (Homo sapiens): 0.21
